Shown are actives, neighbours in structure and some others; about 11% of the full set was active somewhere.
G6PDH counter: L. mesenteroides G6PDH inhibition counter-screen | Purified L. mesenteroides G6PDH, diaphorase/resazurin coupled fluorescence, 45 min | inhibition, % at 5 µM | hit rate 0.12% among 200,000 | AID 1020
Diaphorase inh: counter-screen for diaphorase-based assays: diaphorase inhibitors and chemical oxidizers; inhibition, % at 20 µM; hit rate 0.69% among 190,000; diaphorase resazurin-to-resorufin fluorescence, NADH, 16 min; bacterial (C. kluyveri) enzyme, not human; AID 1217;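 active means primary screen inhibition at 20 µM above a set limit, cut at about 50% in these data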;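 further: plate controls were DMSO with full reaction for no effect and wells lacking NADH for full effect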
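material = Clostridium kluyveri diaphorase enzyme | amount = 0.14 U/mL diaphorase, enzyme working solution | schedule = incubation 16 min, room temperature | detection = fluorescence of resorufin formed from resazurin, Ex 544/Em 590 nm | benchmarks = positive control minus NADH, DMSO neutral control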
Lmaj promast: Leishmania major promastigote growth inhibition | Leishmania major promastigotes, resazurin fluorescence viability | inhibition, % at 10 µM | hit rate 9% among 200,000;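 further: promastigotes grown with compound for 44 hours at 28 °C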
Diaphorase act: counter-screen for diaphorase-based assays: diaphorase activators and chemical reducers; activation factor at 20 µM; Diaphorase/resazurin coupled assay, resorufin fluorescence, 16 min; hits give high values; 1 = vehicle wells, 0 = NADH-free wells; hit rate 0.005% among 190,000;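 active means diaphorase activity raised at least twofold by the compound at 20 µM; inactive means activation factor below 2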
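Material: Purified diaphorase enzyme from Clostridium kluyveri | Buffer or medium: 50 mM HEPES pH 7.4 with 4.542 mM MgCl2, 0.005% Tween 20 | Times: 16 min enzyme reaction, ambient temperature | Signal: Red resorufin fluorescence at 544/590 nm excitation/emission | Measure: Increased resorufin signal from activators or reducing compounds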
WT yeast gro inh: growth inhibition of WT yeast, mitochondrial fusion screen | hit rate 2.1% among 190,000 | mitochondrial fusion phenotypic screen, WT strain | inhibition, % at 10 µM; in the data active means inhibition above about 58%; tested in S. cerevisiae
Lmaj promast 1uM: blocks Leishmania major promastigote growth at 1 uM, repeat screen; shares compounds with Lmaj promast; L. major promastigote growth, resazurin fluorescence, 48 h; inhibition, % at 1 µM; hit rate 13% among 1,100; AID 1258;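 active means inhibition above about 50% in both repeat tests, limit read from the data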
* marks the source's active call; other numbers are inactive results. Unless noted, no stated cut-off is given here; in the data, active means inhibition above about 50%; inactive means the rest.

Screening CCCNC(=O)COC(=O)c1ccccc1OCc1ccc(Cl)cc1 returned G6PDH counter 2, Diaphorase inh 8, Lmaj promast 3, Diaphorase act 0.9 and WT yeast gro inh 15.
Screening COc1ccc(C2=NCC(CSc3nnc(-c4ccc5c(c4)OCO5)o3)S2)cc1 (centres undefined) returned G6PDH counter 9, Diaphorase inh 20, Lmaj promast 88*, Diaphorase act 0.8, WT yeast gro inh 3 and Lmaj promast 1uM 91*.
C[C@H]1CC[C@H]2C(=O)N3[C@H](c4cccc(N5CCCC5=O)c4)[C@@H](C)CC[C@H]3C(=O)N2[C@@H]1c1cccc(N2CCCC2=O)c1 was read as G6PDH counter 19, Diaphorase inh -21, Lmaj promast 82*, Diaphorase act 1.2, WT yeast gro inh -6 and Lmaj promast 1uM -14.
For O=C(NCc1ccc2c(c1)OCO2)c1cccnc1Cl the results were G6PDH counter 0, Diaphorase inh 10, Lmaj promast -3, Diaphorase act 0.9 and WT yeast gro inh -5.
COc1cc(/C=C/C(=O)NC(C)C)ccc1OCc1ccccc1 was read as G6PDH counter 7, Diaphorase inh 8, Lmaj promast -2, Diaphorase act 0.9 and WT yeast gro inh 5.
Screening CCCN(CCC)CCCNC(=O)C1c2cc(OC)c(OC)cc2C(=O)N(C)C1c1cccnc1 (centres undefined) returned G6PDH counter 3, Diaphorase inh -2, Lmaj promast -9, Diaphorase act 1 and WT yeast gro inh -17.
`COc1cccc(C2=NOC(C(=O)NCCN3CCOCC3)C2)c1` (centres undefined) gave G6PDH counter 5, Diaphorase inh 21, Lmaj promast 5, Diaphorase act 0.8 and WT yeast gro inh 5.
Screening O=C(C1CCC(CNc2nc(=S)[nH]c3ccccc23)CC1)N1CCN(c2ccccn2)CC1 (centres undefined) returned G6PDH counter 28, Diaphorase inh 32, Lmaj promast 99*, Diaphorase act 0.7, WT yeast gro inh 4 and Lmaj promast 1uM 39.
`CCN(CC)c1ccc(/C=N/NC(=O)c2cccc(S(=O)(=O)N3CCOCC3)c2)c(O)c1` gave G6PDH counter -12, Diaphorase inh 12, Lmaj promast 100*, Diaphorase act 0.9, WT yeast gro inh -2 and Lmaj promast 1uM -31.
For O=C(CCCCCn1c(=O)[nH]c2ccsc2c1=O)NCc1ccc2c(c1)OCO2 the results were G6PDH counter 8, Diaphorase inh 6, Lmaj promast -8, Diaphorase act 0.9 and WT yeast gro inh 5.
`O=[N+]([O-])c1ccc(-n2cnc3ccccc32)c([N+](=O)[O-])c1` gave G6PDH counter 1, Diaphorase inh 26, Lmaj promast 100*, Diaphorase act 0.7, WT yeast gro inh 28 and Lmaj promast 1uM 22.
For Cc1cc(/C=N/n2cnnc2)c(C)n1-c1cccc(Cl)c1 the results were G6PDH counter 2, Diaphorase inh 16, Lmaj promast 85*, Diaphorase act 0.8, WT yeast gro inh 14 and Lmaj promast 1uM 12.
`N=c1n(CCO)c2ccccc2n1CCN1CCCCC1` gave G6PDH counter 12, Diaphorase inh -16, Lmaj promast 1, Diaphorase act 1.2 and WT yeast gro inh 4.
FC(F)(F)c1nnc2c(Sc3ccccn3)nc3ccccc3n12 was read as G6PDH counter 2, Diaphorase inh 9, Lmaj promast 94*, Diaphorase act 0.9, WT yeast gro inh 3 and Lmaj promast 1uM 14.
For COc1cc(/C=C2\C(=O)ON=C2c2ccccc2)cc(Cl)c1O the results were G6PDH counter 7, Diaphorase inh 42, Lmaj promast 50*, Diaphorase act 0.6, WT yeast gro inh -4 and Lmaj promast 1uM 17.
CC1=NN(c2ccccc2)C(=O)/C1=C/C=C/C=C/N(C)C was read as G6PDH counter -5, Diaphorase inh 22, Lmaj promast -2, Diaphorase act 0.8 and WT yeast gro inh 47.
For Cc1[nH]n(-c2ccccc2)c(=O)c1C(c1ccccc1C(=O)O)c1c(C)[nH]n(-c2ccccc2)c1=O the results were G6PDH counter -2, Diaphorase inh -2, Lmaj promast -5, Diaphorase act 1 and WT yeast gro inh -5.
`CCC(C#CCN1CCCCC1)(CC)OCCC#N` gave G6PDH counter 5, Diaphorase inh 7, Lmaj promast 65*, Diaphorase act 0.9, WT yeast gro inh -1 and Lmaj promast 1uM -4.
Cc1ccc(-n2cc(CN(C)CCc3cn[nH]c3)c(-c3cccc(C)c3)n2)cc1 was read as G6PDH counter 9, Diaphorase inh 8, Lmaj promast 65*, Diaphorase act 0.9, WT yeast gro inh 23 and Lmaj promast 1uM -14.
O=C(O)c1ccc(N=NN2CCCCCC2)cc1 was read as G6PDH counter 0, Diaphorase inh -1, Lmaj promast 59*, Diaphorase act 1, WT yeast gro inh -29 and Lmaj promast 1uM -3.
Screening CCOC(=O)c1cnn(-c2nc(SC)nc3sc4c(c23)CCCC4)c1N returned G6PDH counter -4, Diaphorase inh 25, Lmaj promast 60*, Diaphorase act 0.8, WT yeast gro inh 55 and Lmaj promast 1uM -1.
`COc1cc(/C=N/n2cnnc2)ccc1OCCOc1ccccc1` gave G6PDH counter 4, Diaphorase inh 7, Lmaj promast 37, Diaphorase act 0.9 and WT yeast gro inh 6.
CC(C)OCCCNC(=O)CCc1nc(-c2ccccc2)no1 was read as G6PDH counter 1, Diaphorase inh 20, Lmaj promast -7, Diaphorase act 0.8 and WT yeast gro inh 10.
COc1ccc(NC(=S)N(Cc2cccnc2)Cc2cc3cc(OC)c(OC)cc3[nH]c2=O)cc1 was read as G6PDH counter 15, Diaphorase inh -3, Lmaj promast -3, Diaphorase act 1 and WT yeast gro inh 8.
`CCSC1=N/C(=C\c2ccc(C)s2)C(=O)S1` gave G6PDH counter 10, Diaphorase inh 14, Lmaj promast 83*, Diaphorase act 0.9, WT yeast gro inh 5 and Lmaj promast 1uM -16.
`CC(=O)Oc1ccc2ccccc2c1C(NC(=O)Cc1ccccc1)c1ccccc1Cl` (centres undefined) gave G6PDH counter 2, Diaphorase inh 21, Lmaj promast 55*, Diaphorase act 0.8, WT yeast gro inh -12 and Lmaj promast 1uM -23.
`CCN(C(=O)COC(=O)c1ccccc1SCC(=O)NC1CCCCCCC1)C1CCS(=O)(=O)C1` (centres undefined) gave G6PDH counter 12, Diaphorase inh 15, Lmaj promast -8, Diaphorase act 0.8 and WT yeast gro inh -15.
Screening Clc1ccc(CSc2nnc(-c3cccnc3)n2Cc2ccco2)c(Cl)c1 returned G6PDH counter 14, Diaphorase inh 26, Lmaj promast 38, Diaphorase act 0.7 and WT yeast gro inh -2.
O=C(NCC(c1cccnc1)N1CCOCC1)NC1CCCCC1 (centres undefined) was read as G6PDH counter 1, Diaphorase inh 0, Lmaj promast 1, Diaphorase act 1 and WT yeast gro inh -4.

Screening results: PubChem, several laboratories
